In data set [1] the test system is human liver microsomes (HLMs). Briefly: Identification of Ket and norKet metabolites in HLM incubates. Type of data set: in vitro ADME. To be noted: HLMs 0.5 mg/ml; for metabolite found in HLM incubates of (R,S)-Ket: (R,S)-Ket 10 μM, Fig. 2A; for metabolite found in HLM incubates of (R,S)-norKet: (R,S)-norKet 10 μM, Fig. 2.
A further data set deals with T1, expressed CYP2B6 (Homo sapiens, UniProt P20813).
T1 sequence (P20813 1-491): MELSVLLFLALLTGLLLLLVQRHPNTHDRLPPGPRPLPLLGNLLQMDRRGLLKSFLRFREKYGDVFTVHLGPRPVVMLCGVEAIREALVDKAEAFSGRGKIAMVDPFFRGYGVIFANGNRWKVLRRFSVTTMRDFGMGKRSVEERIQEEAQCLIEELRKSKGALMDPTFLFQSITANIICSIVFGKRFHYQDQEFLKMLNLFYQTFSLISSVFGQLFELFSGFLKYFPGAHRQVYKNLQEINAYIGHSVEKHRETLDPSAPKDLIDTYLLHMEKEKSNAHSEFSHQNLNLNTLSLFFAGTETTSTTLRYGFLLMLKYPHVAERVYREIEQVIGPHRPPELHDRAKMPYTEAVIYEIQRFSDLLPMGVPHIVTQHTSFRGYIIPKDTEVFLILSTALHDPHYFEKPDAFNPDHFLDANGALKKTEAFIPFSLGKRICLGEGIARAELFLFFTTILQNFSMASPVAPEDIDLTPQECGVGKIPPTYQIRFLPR
Briefly: Incubation with expressed CYP2B6. To be noted: for Vmax: expressed CYP2B6 13 pmol, 37°C, 15 min; for depletion of substrate from the incubation mixture: data not shown. Type of data set: in vitro ADME.

The target of another data set is T2, expressed CYP2A6 (Homo sapiens, UniProt P11509).
T2 sequence (P11509 1-494): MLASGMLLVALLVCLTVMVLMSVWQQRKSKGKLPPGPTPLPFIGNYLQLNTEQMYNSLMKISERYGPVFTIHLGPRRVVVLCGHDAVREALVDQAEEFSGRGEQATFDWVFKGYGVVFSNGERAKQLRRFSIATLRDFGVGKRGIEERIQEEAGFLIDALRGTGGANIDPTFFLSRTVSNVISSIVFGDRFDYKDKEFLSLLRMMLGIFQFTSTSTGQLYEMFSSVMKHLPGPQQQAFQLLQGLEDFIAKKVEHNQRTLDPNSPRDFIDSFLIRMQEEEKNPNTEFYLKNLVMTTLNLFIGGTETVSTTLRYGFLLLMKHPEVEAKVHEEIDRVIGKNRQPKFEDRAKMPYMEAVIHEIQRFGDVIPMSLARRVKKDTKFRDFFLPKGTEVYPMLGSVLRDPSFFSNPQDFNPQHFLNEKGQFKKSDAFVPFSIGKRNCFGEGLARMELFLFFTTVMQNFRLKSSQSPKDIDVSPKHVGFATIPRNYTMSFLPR
Put plainly: Incubation with expressed CYP2A6. It is filed as in vitro ADME. To be noted: for Vmax: expressed CYP2A6 13 pmol, 37°C, 15 min; for depletion of substrate from the incubation mixture: expressed CYP2A6, data not shown.

Another data set addresses expressed CYP3A5 (Homo sapiens, UniProt P20815). Put plainly: Incubation with expressed CYP3A5. Type of data set: in vitro ADME. To be noted: expressed CYP3A5 13 pmol, 37°C, 15 min.
Data set [2] has as its system expressed human P450s (1A2, 2A6, 2B6, 2C8, 2C9, 2C19, 2D6, 2E1, 3A4, and 3A5). Put plainly: Incubation with panel of 10 expressed CYPs. Type of data set: in vitro ADME. To be noted: for disappearance of substrate, other isoforms (no appreciable effect, cutoff): expressed isoforms other than CYP2A6, CYP2B6, CYP2C19. The method in brief: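 Qualitative isoform screen. Baculovirus-insect cell-expressed human CYP1A2, 2A6, 2B6, 2C8, 2C9, 2C19, 2D6, 2E1, 3A4 or 3A5 with oxidoreductase (13–26 pmol) was incubated at 37°C with 10 μM (R)- or (S)-ketamine, or (R,S)-, (R)- or (S)-norketamine. The NADPH-generating system contained NADP, glucose 6-phosphate, MgCl2 and glucose-6-phosphate dehydrogenase. Ketamine incubations ran 15 min. Products measured by LC/MS/MS.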

The conditions of data set [3]: BPD patients 3 days after dosing of (R,S)-Ket; ref Zhao et al., 2012; cited from earlier work.
A further data set addresses expressed CYP2C19 (Homo sapiens, UniProt P33261). Put plainly: Incubation with expressed CYP2C19. It is filed as in vitro ADME. To be noted: data not shown.
Setting [4] is: formation of metabolite from (R)-norKet.
Where [5] appears, read: formation of metabolite from (S)-norKet.

expressed CYP3A5, sequence (P20815 whole entry, canonical isoform): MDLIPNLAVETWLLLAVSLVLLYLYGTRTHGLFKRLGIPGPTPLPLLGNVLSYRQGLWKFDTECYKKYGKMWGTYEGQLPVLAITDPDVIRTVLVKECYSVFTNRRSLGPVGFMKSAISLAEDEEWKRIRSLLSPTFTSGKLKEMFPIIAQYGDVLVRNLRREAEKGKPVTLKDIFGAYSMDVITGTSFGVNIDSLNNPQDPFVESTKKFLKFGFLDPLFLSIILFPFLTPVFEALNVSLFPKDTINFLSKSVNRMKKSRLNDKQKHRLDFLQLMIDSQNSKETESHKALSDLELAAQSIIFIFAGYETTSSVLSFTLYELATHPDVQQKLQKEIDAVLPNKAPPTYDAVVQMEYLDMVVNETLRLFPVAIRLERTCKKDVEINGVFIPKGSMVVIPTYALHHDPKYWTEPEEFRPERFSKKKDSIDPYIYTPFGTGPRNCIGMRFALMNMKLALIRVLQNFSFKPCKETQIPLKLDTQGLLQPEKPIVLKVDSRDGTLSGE
expressed CYP2C19, sequence (P33261 whole entry): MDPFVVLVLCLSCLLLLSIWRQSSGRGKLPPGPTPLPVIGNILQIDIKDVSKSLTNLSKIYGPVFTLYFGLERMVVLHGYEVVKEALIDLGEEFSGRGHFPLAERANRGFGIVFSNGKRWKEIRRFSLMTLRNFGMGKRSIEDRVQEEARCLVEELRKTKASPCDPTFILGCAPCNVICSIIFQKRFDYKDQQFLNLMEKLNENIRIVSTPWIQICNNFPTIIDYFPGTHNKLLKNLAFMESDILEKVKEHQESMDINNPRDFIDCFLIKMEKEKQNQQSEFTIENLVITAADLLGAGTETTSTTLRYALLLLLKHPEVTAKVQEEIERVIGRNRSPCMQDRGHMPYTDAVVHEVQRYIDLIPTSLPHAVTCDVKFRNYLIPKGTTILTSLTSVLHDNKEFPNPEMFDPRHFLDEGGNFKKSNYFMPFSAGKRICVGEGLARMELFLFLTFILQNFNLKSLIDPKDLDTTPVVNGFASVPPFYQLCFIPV

For the compound `NC1(c2ccccc2Cl)CCCCC1=O` (racemic) [(R,S)-norKet, norketamine], the “metabolite found in HLM incubates of (R,S)-Ket” value (“metabolite found … (R,S)-Ket” below) in data set [1] is reported as “significant concentrations”.

Turning to `CNC1(c2ccccc2Cl)CCCC(O)C1=O` (single isomer, unassigned) [5a], the “metabolite found … (R,S)-Ket” value in data set [1] was “significant concentrations”. In addition, the “decrease of substrate concentration in the incubates” value on expressed CYP2B6 (substrate 5a, incubates containing CYP2B6) was 42.5%.

In the case of `CNC1(c2ccccc2Cl)CCCC(O)C1=O` (single isomer, unassigned) [5b], the “metabolite found … (R,S)-Ket” value in data set [1] was “significant concentrations”.

Consider `NC1(c2ccccc2Cl)CCCC(O)C1=O` [4a, (2S,6S;2R,6R)-HNK], for which the Vmax at expressed CYP2A6 (setting [4]) was determined as 8.18 pmol/min/pmol P450; on expressed CYP2A6 (setting [5]) it was 3.9 pmol/min/pmol P450; at expressed CYP3A5 (setting [4]), 0.29 pmol/min/pmol P450; on expressed CYP3A5 (setting [5]), 3.87 pmol/min/pmol P450; on expressed CYP2B6 (setting [4]), 0.76 pmol/min/pmol P450; at expressed CYP2B6 (setting [5]) it was 0.56 pmol/min/pmol P450. Also, in data set [1], the “metabolite found … (R,S)-Ket” value is “significant concentrations”. Moreover, the “metabolite found in HLM incubates of (R,S)-norKet” value (shortened to “metabolite found … (R,S)-norKet”) in data set [1] was “significant concentrations”. In addition, the “N-demethylated metabolite formed (highest rate)” value on expressed CYP2B6 (substrate 5a, expressed CYP2B6) is 201.6 ng/mL. Besides, in data set [2] (substrate 5a, expressed CYPs other than CYP2B6, data not shown), the “metabolite formation by other CYPs” value is less than 13 ng/mL. For the same compound, the plasma concentration in data set [3] was greater than 8 ng/mL.

On to `NC1(c2ccccc2Cl)CCCC(O)C1=O` [4b, (2S,6R;2R,6S)-HNK], for which, in data set [1], the “metabolite found … (R,S)-Ket” value is “significant concentrations” and the “metabolite found … (R,S)-norKet” value is given as “not detected”. Moreover, in data set [2] (10 expressed CYPs), the “generation from (S)- or (R)-norKet by any of the expressed CYPs” value is “not generated”.

As to `NC1(c2ccccc2Cl)CCC(O)CC1=O` [4c, (2S,5S;2R,5R)-HNK], the Vmax at expressed CYP2A6 (setting [4]) is 1.25 pmol/min/pmol P450; at expressed CYP2A6 (setting [5]), 1.48 pmol/min/pmol P450; at expressed CYP3A5 (setting [4]), 0.038 pmol/min/pmol P450; on expressed CYP3A5 (setting [5]), 0.30 pmol/min/pmol P450; on expressed CYP2B6 (setting [4]), 16.72 pmol/min/pmol P450; at expressed CYP2B6 (setting [5]) it was 16.3 pmol/min/pmol P450. Besides, the “metabolite found … (R,S)-Ket” value in data set [1] is on record as “significant concentrations”. For the same compound, the “metabolite found … (R,S)-norKet” value in data set [1] is reported as “significant concentrations”.

In the case of `NC1(c2ccccc2Cl)CC(O)CCC1=O` [4d, (2S,4S;2R,4R)-HNK], the Vmax at expressed CYP2A6 (setting [4]) came to 1.28 pmol/min/pmol P450; at expressed CYP2A6 (setting [5]), 4.67 pmol/min/pmol P450; at expressed CYP3A5 (setting [4]) it was 0.029 pmol/min/pmol P450; on expressed CYP3A5 (setting [5]) it was 0.20 pmol/min/pmol P450; on expressed CYP2B6 (setting [4]) it was 0.78 pmol/min/pmol P450; on expressed CYP2B6 (setting [5]) it was 3.34 pmol/min/pmol P450. In data set [1], the “metabolite found … (R,S)-Ket” value was “trace amounts”. Also, the “metabolite found … (R,S)-norKet” value in data set [1] is on record as “trace amounts”.

`NC1(c2ccccc2Cl)CC(O)CCC1=O` [4e, (2S,4R;2R,4S)-HNK]: in data set [1], the “metabolite found … (R,S)-Ket” value is “trace amounts” and the “metabolite found … (R,S)-norKet” value was “trace amounts”. In addition, the Vmax at expressed CYP3A5 (setting [4]) was determined as 0.087 pmol/min/pmol P450. In addition, the Vmax at expressed CYP3A5 (setting [5]) was found to be 3.14 pmol/min/pmol P450.

Take `NC1(c2ccccc2Cl)CCC(O)CC1=O` [4f, (2S,5R;2R,5S)-HNK]: the Vmax at expressed CYP2A6 (setting [4]) stood at 0.44 pmol/min/pmol P450; on expressed CYP2A6 (setting [5]) it was 0.33 pmol/min/pmol P450; at expressed CYP3A5 (setting [4]) it was 1.69 pmol/min/pmol P450; at expressed CYP3A5 (setting [5]) it was 5.71 pmol/min/pmol P450; on expressed CYP2B6 (setting [4]), 3.98 pmol/min/pmol P450; on expressed CYP2B6 (setting [5]), 0.30 pmol/min/pmol P450. In data set [1], the “metabolite found … (R,S)-Ket” value is reported as “significant concentrations”. In data set [1], the “metabolite found … (R,S)-norKet” value was “significant concentrations”. Moreover, at expressed CYP2B6 (enzyme not given, Table 5, fits CYP2B6), the “Clint for formation from (R)-norKet relative to (S)-norKet” value is listed as ~ 10 fold.

For the compound `N[C@@]1(c2ccccc2Cl)CCCCC1=O` [(R)-norKet], the entries for the “depletion of substrate from the incubation mixture” value at expressed CYP2A6, at expressed CYP2B6 (expressed CYP2B6) and on expressed CYP2C19 were 34.5%, 47.8% and 35.0%, respectively. Further, the “disappearance of substrate, other isoforms (no appreciable effect, cutoff)” value in data set [2] (data not shown) is given as less than 24%.

In the case of `N[C@]1(c2ccccc2Cl)CCCCC1=O` [(S)-norKet], the “depletion of substrate from the incubation mixture” value is 41.0% at expressed CYP2A6, 41.6% on expressed CYP2B6 (expressed CYP2B6) and 27.3% at expressed CYP2C19. Besides, the “disappearance of substrate, other isoforms (no appreciable effect, cutoff)” value in data set [2] (data not shown) is less than 24%.

Take `NC1(c2ccccc2Cl)CCC=CC1=O` (stereo not shown) [DHNK, 5,6-dehydronorketamine]: the Vmax on expressed CYP2A6 (setting [4]) is 0.98 pmol/min/pmol P450; at expressed CYP2A6 (setting [5]), 0.92 pmol/min/pmol P450; at expressed CYP3A5 (setting [4]), 0.079 pmol/min/pmol P450; at expressed CYP3A5 (setting [5]), 1.96 pmol/min/pmol P450; at expressed CYP2B6 (setting [4]), 13.0 pmol/min/pmol P450; on expressed CYP2B6 (setting [5]), 7.61 pmol/min/pmol P450. Further, the “metabolite found … (R,S)-Ket” value in data set [1] is listed as “significant concentrations”. In data set [1], the “metabolite found … (R,S)-norKet” value is reported as “significant concentrations”. Further, in data set [3], the plasma concentration is greater than 8 ng/mL.

The values above are taken from publication PMC3426663 (Xenobiotica; the fate of foreign compounds in biological …, 2012).
